Experimental findings from ChEMBL document CHEMBL1221173, “Dynamic imaging of protease activity with fluorescently quenched activity-based probes” (Nat Chem Biol, 2005) are described below.

Activity calls are given as the source filed them. No cut-off for these calls is given here.

Data set [1] addresses Procathepsin L (Homo sapiens) (UniProt P07711). Description: Inhibition of human cathepsin L using Z-FR-AMC substrate assessed as inhibition association constant by fluorimetric assay. The gist of the method:
(§1)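 Cathepsin B or L (1 nM final) with inhibitor at 10–2,000 nM plus 10 µM substrate (Z-RR-AMC for B, Km 114 µM; Z-FR-AMC for L, Km 7.1 µM), 3.5% DMSO. AMC fluorescence (Ex 370/Em 460 nm) read continuously for 30 min. k_app from inhibition curves converted to k_ass = k_app(1+[S]/K_M).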

The target in data set [2] is Cathepsin B (Bos taurus) (UniProt P07688). Kind of data set: Inhibition of bovine cathepsin B using Z-RR-AMC substrate assessed as inhibition association constant by fluorimetric assay. The gist of the method: as §1
Data set [3] is described as follows: Cytotoxicity against mouse NIH/3T3 cells. As to conditions: nih3t3. The class given is cell-based.
For data set [4], the target named is T1, Procathepsin L (Mus musculus) (UniProt P06797).
T1 sequence (whole entry): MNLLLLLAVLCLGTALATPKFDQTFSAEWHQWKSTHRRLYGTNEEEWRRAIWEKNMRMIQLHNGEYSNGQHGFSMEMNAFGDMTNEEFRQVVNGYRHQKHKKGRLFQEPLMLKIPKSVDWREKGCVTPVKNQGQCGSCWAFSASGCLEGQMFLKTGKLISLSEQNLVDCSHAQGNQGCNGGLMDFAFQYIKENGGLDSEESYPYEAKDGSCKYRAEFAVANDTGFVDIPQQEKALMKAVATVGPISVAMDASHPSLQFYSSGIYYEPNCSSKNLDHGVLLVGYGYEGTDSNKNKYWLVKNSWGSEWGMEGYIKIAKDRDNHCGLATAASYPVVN
Description: Binding affinity to cathepsin L in mouse NIH/3T3 cells assessed as protein labeling at 1 uM after 30 mins using SDS-PAGE and Typhoon laser flatbed canning method. Conditions: NIH3T3. The class given is cell-based. The gist of the method:
(§2)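 NIH-3T3 monolayers seeded one day before. Pretreated 1 h with JPM-OEt (50 µM) or 0.1% DMSO, then probe added to medium at pH 7.4 (final DMSO 0.2%) for the indicated times. Cells PBS-washed and lysed in SDS sample buffer, then boiled. Equal protein run on 12% SDS-PAGE, gel scanned at Ex/Em 532/580 nm.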

For data set [5], the target named is Cathepsin B (Mus musculus) (UniProt P10605). Kind of data set: Binding affinity to cathepsin B in mouse NIH/3T3 cells assessed as protein labeling at 1 uM after 30 mins using SDS-PAGE and Typhoon laser flatbed canning method. The data set is classed as cell-based. As to conditions: NIH3T3. The gist of the method: as §2
Cathepsin B (Mus musculus), sequence (P10605 80-333 limits assumed): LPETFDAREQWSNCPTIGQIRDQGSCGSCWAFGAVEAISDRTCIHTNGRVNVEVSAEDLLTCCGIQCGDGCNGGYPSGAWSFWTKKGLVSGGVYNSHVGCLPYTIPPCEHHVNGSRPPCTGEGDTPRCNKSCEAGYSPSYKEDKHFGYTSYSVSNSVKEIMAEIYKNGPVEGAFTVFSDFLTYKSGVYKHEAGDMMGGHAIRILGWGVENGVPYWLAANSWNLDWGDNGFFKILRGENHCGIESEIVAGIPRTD
The target is the same in data set [6]. Kind of data set: Binding affinity to cathepsin B in mouse NIH/3T3 cells monolayers assessed as protein labeling at 1 uM after 4 to 5 hrs by fluorescence microscopy. The data set is classed as cell-based. As to conditions: NIH3T3. The method in brief:
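Live NIH-3T3 cells on glass coverslips, pretreated 1 h with JPM-OEt (50 µM) or 0.1% DMSO. Probe (1 µM) added to growth medium, pH 7.4, for 4–5 h. Moved to phenol red-free medium with LysoTracker (50 nM final) for lysosome co-localization, then imaged by inverted fluorescence microscopy. Some cells first washed 3 h in medium with JPM-OEt or DMSO.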

Data set [7] in a line: Binding affinity to recombinant cathepsin X assessed as protein labeling at 0.1 to 10 uM after 30 mins using SDS-PAGE and Typhoon laser flatbed canning method.
Data set [8] concerns the target Cathepsin B (Homo sapiens) (UniProt P07858). Kind of data set: Binding affinity to cathepsin B in 8 day old human MCF10A cells grown on reconstituted basement membrane assessed as protein labeling exposed to 1 uM for 3 hrs followed by washing overnight with growth media by confocal fluorescence microscopy. The class given is cell-based. Conditions: MCF-10A. The method in brief:
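Day 8 three-dimensional MCF-10A cultures on reconstituted basement membrane, grown without probe. Treated with 1 µM probe for 3 h in assay medium (2% horse serum, 5 ng/ml EGF), washed overnight, then cold-methanol fixed. Immunostained overnight at 4 °C with rabbit anti-human cathepsin B, then secondary antibody and DAPI. Imaged by confocal microscopy.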

In data set [9] the target is Cathepsin B (Bos taurus) (UniProt P07688). Description: Binding affinity to bovine recombinant cathepsin B assessed as protein labeling at 0.1 to 10 uM after 30 mins using SDS-PAGE and Typhoon laser flatbed canning method. The method in brief: (§3)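 Recombinant enzyme (cathepsin B, bovine, 0.4 µg; cathepsin L, human, 0.7 µg) in pH 5.5 acetate buffer (50 mM acetate, 2 mM DTT, 5 mM MgCl₂). Optional 30 min pretreatment at 25 °C with general papain-family inhibitor JPM-OEt (25 µM), or DMSO. Probe at increasing concentrations for 30 min. Stopped with SDS sample buffer, SDS-PAGE, gel fluorescence scanned.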

Data set [10] has as its target Cathepsin S (Homo sapiens) (UniProt P25774). Description: Binding affinity to recombinant cathepsin S assessed as protein labeling at 0.1 to 10 uM after 30 mins using SDS-PAGE and Typhoon laser flatbed canning method.
Data set [11] addresses Cathepsin B (Homo sapiens) (UniProt P07858). Description: Binding affinity to cathepsin B in human MCF10A cells grown on reconstituted basement membrane exposed to 1 uM compounds assessed as protein labeling after 3 days by confocal fluorescence microscopy. As to conditions: MCF-10A.
The target in data set [12] is Procathepsin L (Homo sapiens) (UniProt P07711). Kind of data set: Binding affinity to cathepsin L in human MCF10A cells grown on reconstituted basement membrane exposed to 1 uM compounds assessed as protein labeling after 3 days by confocal fluorescence microscopy. Conditions: MCF-10A.
Procathepsin L (Homo sapiens), sequence (P07711 114-333 limits assumed): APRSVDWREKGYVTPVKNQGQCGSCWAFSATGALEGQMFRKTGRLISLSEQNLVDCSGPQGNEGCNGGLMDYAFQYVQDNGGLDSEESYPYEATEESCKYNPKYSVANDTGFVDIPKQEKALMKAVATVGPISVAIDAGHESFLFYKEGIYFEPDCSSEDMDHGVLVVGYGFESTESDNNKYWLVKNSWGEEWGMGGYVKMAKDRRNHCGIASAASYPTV
For data set [13] the target is unchanged. Kind of data set: Binding affinity to human recombinant cathepsin L assessed as protein labeling at 0.1 to 10 uM after 30 mins using SDS-PAGE and Typhoon laser flatbed canning method. The method in brief:
as §3

Cathepsin S (Homo sapiens), sequence (P25774 115-331 limits assumed): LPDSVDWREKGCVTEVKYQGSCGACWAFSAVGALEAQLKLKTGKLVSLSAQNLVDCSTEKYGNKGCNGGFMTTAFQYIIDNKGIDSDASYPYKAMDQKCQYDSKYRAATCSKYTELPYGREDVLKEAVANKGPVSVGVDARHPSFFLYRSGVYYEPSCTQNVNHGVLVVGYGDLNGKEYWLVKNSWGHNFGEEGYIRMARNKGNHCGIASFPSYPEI

Consider `COc1ccc(-c2ccc3n2[B-](F)(F)[N+]2=C(C)C(CCC(=O)NCCCCCC(=O)NCCCC[C@@H](NC(=O)[C@@H](Cc4ccccc4)NC(=O)OC(C)(C)C)C(=O)COC(=O)c4c(C)cccc4C)=C(C)C2=C3)cc1`, for which the INH in data set [1] came out at 1180 M⁻¹ s⁻¹; in data set [2] it was 212 M⁻¹ s⁻¹.

On to `COc1ccc(-c2ccc3n2[B-](F)(F)[N+]2=C(C)C(CCC(=O)NCCCCCC(=O)NCCCC[C@@H](NC(=O)[C@@H](Cc4ccccc4)NC(=O)OCc4ccccc4)C(=O)COC(=O)c4c(C)cccc4C)=C(C)C2=C3)cc1`, for which, in data set [3], the Activity entry is reported as “Non-toxic”. Moreover, the result in [4], in [5], in [6], in data set [7], in data set [8] and in data set [9] was Active. Moreover, the result in [10], in data set [11], in data set [12] and in data set [13] was Active. For the same compound, the INH in data set [1] was found to be 2580 M⁻¹ s⁻¹; in [2], 1260 M⁻¹ s⁻¹.

As to `COc1ccc(-c2ccc3n2[B-](F)(F)[N+]2=C(C)C(CCC(=O)NCCCCCC(=O)NCCCC[C@@H](NC(=O)[C@@H](Cc4ccccc4)NC(=O)OCc4ccccc4)C(=O)COC(=O)CNC(=O)C4CCN(S(=O)(=O)c5ccccc5-c5c6cc/c(=[N+](/C)c7ccccc7)cc-6oc6cc(Nc7ccccc7)ccc56)CC4)=C(C)C2=C3)cc1`, the Activity entry in [3] is reported as “Non-toxic”. The outcome in [4], in [6], in data set [7], in data set [9], in data set [10] and in [11] was Active. Further, the result in data set [12] and in data set [13] was Active. Moreover, in data set [5], the outcome was inactive. Besides, the results for the INH in data set [1] and in data set [2] were 7000 M⁻¹ s⁻¹ and 275 M⁻¹ s⁻¹, respectively.

For the compound `COc1ccc(-c2ccc3n2[B-](F)(F)[N+]2=C(C)C(CCC(=O)NCCCCCC(=O)NCCCC[C@@H](NC(=O)[C@H](N)Cc4ccccc4)C(=O)COC(=O)c4c(C)cccc4C)=C(C)C2=C3)cc1`, the values for the INH in [1] and in data set [2] were 296000 M⁻¹ s⁻¹ and 38500 M⁻¹ s⁻¹, respectively.
